According to ChEMBL document CHEMBL1143149, “Synthesis, metal ion binding, and biological evaluation of new anticancer 2-(2'-hydroxyphenyl)benzoxazole analogs of UK-1” (Bioorg Med Chem, 2008):
Calls of active or inactive are those of the source. The rule behind the calls is not given here.

How the values were obtained:
MCF7 [1] = assay: Cytotoxicity against human MCF7 cells by Alamar blue assay; format: functional, cell-based
Method in brief: (§1)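 MCF-7 cells in improved MEM (Richter's) with L-glutamine, 10% FBS and 1% penicillin/streptomycin. 1-3×10^3 cells/well preincubated 24 h at 37 °C, 5% CO2. DMSO solutions added in duplicate at 0.001–50 μM final, then 72 h exposure. AlamarBlue added for 6 h; fluorescence read ex 530/em 590 nm. IC50 by sigmoidal fit of % growth against time-zero and vehicle.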

A549 [2] = assay: Cytotoxicity against human A549 cells by Alamar blue assay; format: functional, cell-based
Method in brief: (§2)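 A549 cells in Ham's F-12 (Kaighn's) with 10% FBS and 1% penicillin/streptomycin. Seeded at 1-3×10^3 cells/well for 24 h at 37 °C, 5% CO2. Compound in DMSO added in duplicate at 0.001–50 μM final, then 72 h. Fresh medium plus AlamarBlue for 6 h; fluorescence ex 530/em 590 nm. % growth relative to time-zero and vehicle; IC50 from Hill-equation non-linear fit.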

[3] = Enhancement of DNA binding affinity in presence of Cu2+/Ni2+
A549 [4] = assay: Cytotoxicity against human A549 cells after 24 hrs in presence of CuCl2; format: functional, cell-based; conditions: A549, 24 h
MCF7 [5] = assay: Cytotoxicity against human MCF7 cells after 24 hrs in presence of CuCl2; format: functional, cell-based; conditions: MCF7, 24 h
MCF7 [6] = assay: Cytotoxicity against human MCF7 cells after 72 hrs; format: functional, cell-based; conditions: MCF7, 72 h; method in brief: as §1
MCF7 [7] = assay: Cytotoxicity against human MCF7 cells after 24 hrs; format: functional, cell-based; conditions: MCF7, 24 h
A549 [8] = assay: Cytotoxicity against human A549 cells after 72 hrs in presence of CuCl2; format: functional, cell-based; conditions: A549, 72 h
Method in brief: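 A549 cells in Ham's F-12 (Kaighn's) with 10% FBS and penicillin/streptomycin. Compound plus 10 μM CuCl2 for 72 h at 37 °C, 5% CO2, in duplicate. Viability by AlamarBlue fluorescence (ex 530/em 590 nm) after 6 h. IC50 from non-linear fit of % growth versus time-zero and vehicle controls.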

A549 [9] = assay: Cytotoxicity against human A549 cells after 24 hrs; format: functional, cell-based; conditions: A549, 24 h
MCF7 [10] = assay: Cytotoxicity against human MCF7 cells after 72 hrs in presence of CuCl2; format: functional, cell-based; conditions: MCF7, 72 h
Method in brief: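 MCF-7 cells in Richter's improved MEM with 10% FBS. Compound given with 10 μM CuCl2 for 72 h at 37 °C, 5% CO2, in duplicate. AlamarBlue for 6 h, fluorescence ex 530/em 590 nm. IC50 by non-linear Hill fit of % growth referenced to time-zero and vehicle wells.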

A549 [11] = assay: Cytotoxicity against human A549 cells after 72 hrs; format: functional, cell-based; conditions: A549, 72 h; method in brief: as §2

| Activity [3] | Structure (SMILES) | IC50 (MCF7 [1]) [µM] | IC50 (A549 [2]) [µM] | also measured |
| --- | --- | --- | --- | --- |
| Active | CCOC(=O)c1cccc2oc(-c3ccccc3O)nc12 | 15 | 40 |  |
|  | COC(=O)c1cccc2oc(-c3cccc4oc(-c5ccccc5O)nc34)nc12 |  |  | IC50 (A549 [4]): 4.5 µM; IC50 (MCF7 [5]): 4.6 µM; IC50 (MCF7 [6]): 1.7 µM; IC50 (MCF7 [7]): 31 µM; IC50 (A549 [8]): 0.2 µM; IC50 (A549 [9]): 17 µM; IC50 (MCF7 [10]): 1.2 µM; IC50 (A549 [11]): 1 µM |
| Active | COC(=O)c1cccc2oc(-c3ccccc3O)nc12 | 4 | 12 |  |
| Active | O=C(OCCOCCOCCOCCO)c1cccc2oc(-c3ccccc3O)nc12 | 13 | 11 |  |
| Active | CCCCNC(=O)c1cccc2oc(-c3ccccc3O)nc12 | 30 | 14 |  |
|  | CO[C@@]12[C@H](COC(N)=O)C3=C(C(=O)C(C)=C(N)C3=O)N1C[C@@H]1N[C@@H]12 [MITOMYCIN] |  |  | IC50 (MCF7 [6]): 1.2 µM; IC50 (MCF7 [7]): 5 µM; IC50 (A549 [9]): 4.5 µM; IC50 (A549 [11]): 0.24 µM |
| Active | CNC(=O)c1cccc2oc(-c3ccccc3O)nc12 | 10 | 11 |  |
|  | COc1ccccc1-c1nc2c(C(=O)O)cccc2o1 | > 50 | > 50 |  |
|  | COC(=O)c1cccc2nc(-c3ccccc3O)oc12 | 7 | 35 |  |
| inactive | O=C(NCCOCCO)c1cccc2oc(-c3ccccc3O)nc12 | > 50 | 41 |  |
| inactive | O=C(NCCCCCCO)c1cccc2oc(-c3ccccc3O)nc12 | 31 | 39 |  |
